SMILES strings stand for the structures. Calls of active or inactive are those of the source. The calls are words filed in the database; no cut-off is given here.

The values below come from ChEMBL document CHEMBL1781896, “Prenylated derivatives of baicalein and 3,7-dihydroxyflavone: synthesis and study of their effects on tumor cell lines growth, cell cycle and apoptosis” (2011).

Type in all cases: functional
Test [1] has as its system MCF7. Briefly: Growth inhibition of human MCF7 cells after 48 hrs by sulforhodamine B assay. The settings on record: MCF7, 48 h. The essentials:
(§1)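 SRB assay in MCF-7, NCI-H460 (5.0 × 10⁴ cells/mL) and A375-C5 (7.5 × 10⁴ cells/mL) grown in RPMI-1640 with 5% FBS. Cells attached overnight, then were exposed 48 h to five serial dilutions (top 150 or 50 µM; DMSO ≤0.25%). Cells were TCA-fixed, SRB-stained and read at A492. GI₅₀ taken from dose-response curves. Mean ± SEM, ≥3 independent experiments in duplicate.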

The nature of test [2]: Growth inhibition of human A375-C5 cells after 48 hrs by sulforhodamine B assay. The settings on record: A375-C5, 48 h. The essentials: as §1
Test [3] has as its system NCI-H460. Briefly: Growth inhibition of human NCI-H460 cells after 48 hrs by sulforhodamine B assay. Conditions: NCI-H460, 48 h. The essentials:
as §1

For test [4], the system named is NCI-H460. Briefly: Cell cycle arrest in human NCI-H460 cells assessed as decrease in cell accumulation in S phase at 4.9 uM after 48 hrs by propidium iodide staining-based flow cytometry.
Test [5] relates to NCI-H460. As to the kind of experiment: Induction of apoptosis in human NCI-H460 cells assessed as apoptotic cells at 4.9 uM after 48 hrs using annexin-V FITC/PI staining by flow cytometry (reference value: 8.4 to 11.2%).
Test [6] relates to NCI-H460. As to the kind of experiment: Cell cycle arrest in human NCI-H460 cells assessed as decrease in cell accumulation in G2/M phase at 4.9 uM after 48 hrs by propidium iodide staining-based flow cytometry.
Test [7] deals with NCI-H460. Briefly: Cell cycle arrest in human NCI-H460 cells assessed as increase in cell accumulation in G1 phase at 4.9 uM after 48 hrs by propidium iodide staining-based flow cytometry.
Test [8] deals with NCI-H460. As to the kind of experiment: Cell cycle arrest in human NCI-H460 cells assessed as increase in cell accumulation in G1 phase at 3.9 uM after 48 hrs by propidium iodide staining-based flow cytometry.
Test [9] deals with NCI-H460. Briefly: Induction of apoptosis in human NCI-H460 cells assessed as apoptotic cells at 3.9 uM after 48 hrs using annexin-V FITC/PI staining by flow cytometry (reference value: 8.4 to 11.2%).
The subject of test [10] is NCI-H460. Briefly: Cell cycle arrest in human NCI-H460 cells assessed as decrease in cell accumulation in G2/M phase at 3.9 uM after 48 hrs by propidium iodide staining-based flow cytometry.
In test [11] the test system is NCI-H460. Briefly: Cell cycle arrest in human NCI-H460 cells assessed as decrease in cell accumulation in S phase at 3.9 uM after 48 hrs by propidium iodide staining-based flow cytometry.
Test [12] relates to NCI-H460. Briefly: Induction of apoptosis in human NCI-H460 cells assessed as apoptotic cells at 4.1 uM after 48 hrs using annexin-V FITC/PI staining by flow cytometry (reference value: 8.4 to 11.2%).
Test [13] has as its system NCI-H460. As to the kind of experiment: Cell cycle arrest in human NCI-H460 cells assessed as decrease in cell accumulation in S phase at 4.1 uM after 48 hrs by propidium iodide staining-based flow cytometry.
In test [14] the test system is NCI-H460. As to the kind of experiment: Cell cycle arrest in human NCI-H460 cells assessed as increase in cell accumulation in G1 phase at 4.1 uM after 48 hrs by propidium iodide staining-based flow cytometry.
Test [15] relates to NCI-H460. As to the kind of experiment: Cell cycle arrest in human NCI-H460 cells assessed as decrease in cell accumulation in G2/M phase at 4.1 uM after 48 hrs by propidium iodide staining-based flow cytometry.
For test [16], the system named is NCI-H460. Briefly: Cell cycle arrest in human NCI-H460 cells assessed as increase in cell accumulation in G1 phase at 12.6 uM after 48 hrs by propidium iodide staining-based flow cytometry.
Test [17] has as its system NCI-H460. As to the kind of experiment: Cell cycle arrest in human NCI-H460 cells assessed as decrease in cell accumulation in S phase at 12.6 uM after 48 hrs by propidium iodide staining-based flow cytometry.
In test [18] the test system is NCI-H460. Briefly: Cell cycle arrest in human NCI-H460 cells assessed as decrease in cell accumulation in G2/M phase at 12.6 uM after 48 hrs by propidium iodide staining-based flow cytometry.
Test [19] concerns NCI-H460. As to the kind of experiment: Induction of apoptosis in human NCI-H460 cells assessed as apoptotic cells at 12.6 uM after 48 hrs using annexin-V FITC/PI staining by flow cytometry (reference value: 8.4 to 11.2%).
In test [20] the test system is NCI-H460. Briefly: Cell cycle arrest in human NCI-H460 cells assessed as increase in cell accumulation in G1 phase at 2.7 uM after 48 hrs by propidium iodide staining-based flow cytometry.
In test [21] the test system is NCI-H460. Briefly: Cell cycle arrest in human NCI-H460 cells assessed as decrease in cell accumulation in S phase at 2.7 uM after 48 hrs by propidium iodide staining-based flow cytometry.
Test [22] relates to NCI-H460. Briefly: Cell cycle arrest in human NCI-H460 cells assessed as decrease in cell accumulation in G2/M phase at 2.7 uM after 48 hrs by propidium iodide staining-based flow cytometry.
For test [23], the system named is NCI-H460. As to the kind of experiment: Induction of apoptosis in human NCI-H460 cells assessed as apoptotic cells at 2.7 uM after 48 hrs using annexin-V FITC/PI staining by flow cytometry (reference value: 8.4 to 11.2%).
Test [24] relates to NCI-H460. Briefly: Cell cycle arrest in human NCI-H460 cells assessed as increase in cell accumulation in G1 phase at 6.8 uM after 48 hrs by propidium iodide staining-based flow cytometry.
Test [25] concerns NCI-H460. Briefly: Cell cycle arrest in human NCI-H460 cells assessed as decrease in cell accumulation in G2/M phase at 6.8 uM after 48 hrs by propidium iodide staining-based flow cytometry.
Test [26] concerns NCI-H460. As to the kind of experiment: Induction of apoptosis in human NCI-H460 cells assessed as apoptotic cells at 6.8 uM after 48 hrs using annexin-V FITC/PI staining by flow cytometry (reference value: 8.4 to 11.2%).
Test [27] deals with NCI-H460. Briefly: Cell cycle arrest in human NCI-H460 cells assessed as decrease in cell accumulation in S phase at 6.8 uM after 48 hrs by propidium iodide staining-based flow cytometry.

For `CC(C)=CCOc1c(OCC=C(C)C)c(O)c2c(=O)cc(-c3ccccc3)oc2c1CC=C(C)C`, the GI50 in test [1], in [2] and in [3] was more than 150 µM in each case.

Regarding `CC1(C)CCc2c(c(O)c(O)c3c(=O)cc(-c4ccccc4)oc23)O1`, the GI50 in [1] was 21 µM; in test [2], 27.4 µM; in test [3] it was 17.7 µM.

In the case of `CC(C)=CCOc1cc2oc(-c3ccccc3)cc(=O)c2c(O)c1OCC=C(C)C`, the GI50 in test [1], in [2] and in [3] was more than 150 µM each time.

As to `CC(C)=CCC/C(C)=C/COc1ccc2c(=O)c(O)c(-c3ccccc3)oc2c1`, the figures for the concentration for 50% growth inhibition (GI50) in [1], in test [2] and in test [3] were 6.4 µM, 7.2 µM and 4.9 µM, respectively. Also, the result in test [4], in test [6] and in test [7] was Active. For the same molecule, the Activity in [5] was found to be 12%.

As to `CC1Oc2ccc3c(=O)c(O)c(-c4ccccc4)oc3c2C1(C)C` (configuration not stated), the values for the 50% growth inhibitory concentration (GI50) in test [1], in [2] and in [3] were 4.5 µM, 7.6 µM and 3.9 µM, respectively. Further, the outcome in test [8], in test [10] and in test [11] was Active. In test [9], the Activity was found to be 9.5%.

With `CC(C)=CCC/C(C)=C/COc1cc2oc(-c3ccccc3)cc(=O)c2c(O)c1O`, the GI50 amounted to 4.4 µM in test [1], 5.3 µM in [2] and 4.1 µM in test [3]. The Activity in test [12] is reported as 18.8%; in test [14], more than 10%. Besides, the outcome in test [13] and in test [15] was Active.

Take `O=c1c(O)c(-c2ccccc2)oc2cc(O)ccc12` [3,7-DIHYDROXYFLAVONE]: the GI50 stood at 17.4 µM in test [1], 23 µM in test [2] and 15.4 µM in test [3].

Consider `CC1Oc2c(O)c(O)c3c(=O)cc(-c4ccccc4)oc3c2C1(C)C` (configuration not stated), for which the values for the GI50 in [1], in test [2] and in [3] were 43.7 µM, 47.7 µM and 40.6 µM, respectively.

As to `CC(C)=CCOc1ccc2c(=O)c(O)c(-c3ccccc3)oc2c1`, the result in test [16], in test [17] and in test [18] was Active. The GI50 in test [1] worked out at 14 µM; in [2], 30.3 µM; in test [3], 12.6 µM. Further, in test [19], the Activity amounted to 11.9%.

Take `CC1(C)CCc2c(ccc3c(=O)c(O)c(-c4ccccc4)oc23)O1`: the GI50 in [1] stood at 3.7 µM; in test [2], 2.3 µM; in test [3], 2.7 µM. Further, the outcome in test [20], in test [21] and in test [22] was Active. Further, the Activity in test [23] is recorded as 13.1%.

As to `CC(C)=CCC/C(C)=C/COc1ccc2c(=O)c(OC/C=C(\C)CCC=C(C)C)c(-c3ccccc3)oc2c1`, the 50% growth inhibitory concentration (GI50) was found to be 66.5 µM in test [1], 58.5 µM in test [2] and 55 µM in test [3].

For the molecule `CC(C)=CCC/C(C)=C/COc1c(OC/C=C(\C)CCC=C(C)C)c(O)c2c(=O)cc(-c3ccccc3)oc2c1C/C=C(\C)CCC=C(C)C`, the 50% growth inhibitory concentration (GI50) in test [1], in [2] and in [3] was more than 150 µM throughout.

For the molecule `O=c1cc(-c2ccccc2)oc2cc(O)c(O)c(O)c12` [BAICALEIN], the GI50 was found to be 32.8 µM in test [1], 7.7 µM in test [2] and 26.7 µM in [3].

As for `CC(C)=CCOc1ccc2c(=O)c(OCC=C(C)C)c(-c3ccccc3)oc2c1`, the GI50 worked out at 63.3 µM in test [1], 59 µM in test [2] and 51.9 µM in [3].

Consider `CC(C)=CCOc1cc2oc(-c3ccccc3)cc(=O)c2c(O)c1O`, for which the GI50 amounted to 9.1 µM in test [1], 9.2 µM in test [2] and 6.8 µM in test [3]. The Activity was more than 10% in test [24] and 9.1% in [26]. The outcome in test [25] and in [27] was Active.

`CC(C)=CCC/C(C)=C/COc1cc2oc(-c3ccccc3)cc(=O)c2c(O)c1OC/C=C(\C)CCC=C(C)C`: the 50% growth inhibitory concentration (GI50) in test [1], in test [2] and in test [3] was more than 150 µM each time.
